Measured values reported in ChEMBL document CHEMBL3525987, “Assessment of exposure of metabolites in preclinical species and humans at steady state from the single-dose radiolabeled absorption, distribution, metabolism, and excretion studies: a case study” (Drug Metab Dispos, 2012).

Columns and labels:
[1] = Cmax in male beagle dog plasma at 10 mg/kg, po administered as single dose by LC-MS/MS analysis; assay type: ADME, organism-based, Canis lupus familiaris; set-up: dose 10 mg/kg, dosed compound name [14C]lixivaptan, route oral
Procedure, shortened: (§1)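 Four male beagles were fasted 18 h and gavaged once with 10 mg/kg (2 ml/kg) [14C]lixivaptan as a 5.0 mg/ml water/pluronic F68 suspension. Jugular K2EDTA blood was sampled from 0.25 to 168 h. Plasma total radioactivity was counted by LSC as ng-equiv/ml and lixivaptan by validated LC-MS/MS. Noncompartmental Cmax, t1/2 and trapezoidal AUC were derived.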

[2] = AUC(0 to t) in male beagle dog plasma at 10 mg/kg, po administered as single dose by LC-MS/MS analysis; assay type: ADME, organism-based, Canis lupus familiaris; set-up: dose 10 mg/kg, dosed compound name [14C]lixivaptan, route oral; procedure, shortened: as §1
[3] = AUC(0 to infinity) in male Sprague-Dawley rat plasma at 10 mg/kg, po administered as single dose via gavage by LC-MS/MS analysis; assay type: ADME, organism-based; set-up: time infinity, dose 10 mg/kg, dosed compound name [14C]lixivaptan, route oral
Procedure, shortened: (§2)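 Jugular-cannulated Sprague-Dawley rats (5/gender) were fasted 18 h and gavaged once with 10 mg/kg [14C]lixivaptan suspended in water/pluronic F68. K2EDTA blood was taken at 0.25–168 h, with donor blood replaced from 1 h on. Total radioactivity was read by LSC (ng-equiv/ml) and parent by validated LC-MS/MS. Noncompartmental Cmax, log-linear kel and trapezoidal AUC followed.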

[4] = Tmax in female Sprague-Dawley rat plasma at 10 mg/kg, po administered as single dose via gavage by LC-MS/MS analysis; assay type: ADME, organism-based; set-up: dose 10 mg/kg, dosed compound name [14C]lixivaptan, route oral
Procedure, shortened: (§3)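 Jugular-vein cannulated SD rats (5/gender) given gavage [14C]drug 10 mg/kg in pluronic F68/water; K2EDTA blood 0.25-168 h with donor blood replacement. Parent by validated LC-MS/MS, radioactivity by LSC; Tmax observed; t1/2 = 0.693/kel by terminal log-linear regression.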

[5] = AUC(0 to infinity) in human plasma at 100 mg, po administered as single dose by LC-MS/MS analysis; assay type: ADME, organism-based; set-up: dose 100 mg, route oral, time infinity, dosed compound name [14C]lixivaptan
Procedure, shortened: (§4)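 Fasted healthy males took one oral 100 mg (200 µCi) [14C]lixivaptan dose. Plasma was drawn from predose to 144 h. Total radioactivity was measured by LSC and converted to ng-equiv/ml via the dose specific activity; lixivaptan by validated LC-MS/MS. Noncompartmental analysis: Cmax observed; kel by log-linear regression; AUC0-t by linear trapezoid; extrapolation as Cest/kel.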

[6] = AUC(0 to t) in male Sprague-Dawley rat plasma at 10 mg/kg, po administered as single dose via gavage by LC-MS/MS analysis; assay type: ADME, organism-based; set-up: dose 10 mg/kg, dosed compound name [14C]lixivaptan, route oral; procedure, shortened: as §2
[7] = AUC(0 to infinity) in female Sprague-Dawley rat plasma at 10 mg/kg, po administered as single dose via gavage by LC-MS/MS analysis; assay type: ADME, organism-based; set-up: time infinity, dose 10 mg/kg, dosed compound name [14C]lixivaptan, route oral; procedure, shortened: as §2
[8] = Tmax in male beagle dog plasma at 10 mg/kg, po administered as single dose by LC-MS/MS analysis; assay type: ADME, organism-based, Canis lupus familiaris; set-up: dose 10 mg/kg, dosed compound name [14C]lixivaptan, route oral
Procedure, shortened: (§5)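 Male beagles given 10 mg/kg [14C]drug oral suspension; jugular K2EDTA blood at 0.25-168 h. Parent by validated LC-MS/MS, total radioactivity by LSC; Tmax observed; t1/2 = 0.693/kel from terminal log-linear regression.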

[9] = AUC(0 to infinity) in male beagle dog plasma at 10 mg/kg, po administered as single dose by LC-MS/MS analysis; assay type: ADME, organism-based, Canis lupus familiaris; set-up: time infinity, dose 10 mg/kg, dosed compound name [14C]lixivaptan, route oral; procedure, shortened: as §1
[10] = Half life in male beagle dog plasma at 10 mg/kg, po administered as single dose by LC-MS/MS analysis; assay type: ADME, organism-based, Canis lupus familiaris; set-up: dose 10 mg/kg, dosed compound name [14C]lixivaptan, route oral; procedure, shortened: as §5
[11] = Tmax in human plasma at 100 mg, po administered as single dose by LC-MS/MS analysis; assay type: ADME, organism-based; set-up: dosed compound name [14C]lixivaptan
Procedure, shortened: (§6)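 Single oral 100 mg [14C]drug to healthy male volunteers; plasma at 0.25-144 h. Parent by validated LC-MS/MS, total radioactivity by LSC as ng-equiv/ml; Tmax from observed data; t1/2 = 0.693/kel from log-linear terminal regression.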

[12] = Tmax in male Sprague-Dawley rat plasma at 10 mg/kg, po administered as single dose via gavage by LC-MS/MS analysis; assay type: ADME, organism-based; set-up: dose 10 mg/kg, dosed compound name [14C]lixivaptan, route oral; procedure, shortened: as §3
[13] = AUC at steady state in human at 100 mg, po qd for 7 days by LC/MS/MS analysis; assay type: ADME, organism-based; set-up: dosed compound name Lixivaptan; conditions: plasma
Procedure, shortened: (§7)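 Phase 1 human study with lixivaptan 100 mg orally once daily and blood taken on the final day. Parent and two abundant metabolites were quantified in plasma with a validated LC-MS/MS assay.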

Homo sapiens = assay: Drug concentration at steady state in human at 100 mg, po qd for 7 days by LC/MS/MS analysis; assay type: ADME, organism-based; set-up: dosed compound name Lixivaptan; conditions: in vivo, 168 h; procedure, shortened: as §7
[14] = Half life in female Sprague-Dawley rat plasma at 10 mg/kg, po administered as single dose via gavage by LC-MS/MS analysis; assay type: ADME, organism-based; set-up: dose 10 mg/kg, dosed compound name [14C]lixivaptan, route oral; procedure, shortened: as §3
[15] = AUC(0 to t) in female Sprague-Dawley rat plasma at 10 mg/kg, po administered as single dose via gavage by LC-MS/MS analysis; assay type: ADME, organism-based; set-up: dose 10 mg/kg, dosed compound name [14C]lixivaptan, route oral; procedure, shortened: as §2
[16] = Cmax in human plasma at 100 mg, po administered as single dose by LC-MS/MS analysis; assay type: ADME, organism-based; set-up: dose 100 mg, route oral, dosed compound name [14C]lixivaptan; procedure, shortened: as §4
[17] = AUC(0 to t) in human plasma at 100 mg, po administered as single dose by LC-MS/MS analysis; assay type: ADME, organism-based; set-up: dosed compound name [14C]lixivaptan; procedure, shortened: as §4
[18] = Half life in human plasma at 100 mg, po administered as single dose by LC-MS/MS analysis; assay type: ADME, organism-based; set-up: dosed compound name [14C]lixivaptan; procedure, shortened: as §6
[19] = Half life in male Sprague-Dawley rat plasma at 10 mg/kg, po administered as single dose via gavage by LC-MS/MS analysis; assay type: ADME, organism-based; set-up: dose 10 mg/kg, dosed compound name [14C]lixivaptan, route oral; procedure, shortened: as §3
[20] = Cmax in female Sprague-Dawley rat plasma at 10 mg/kg, po administered as single dose; assay type: ADME, organism-based; set-up: dose 10 mg/kg, dosed compound name [14C]lixivaptan, route oral; procedure, shortened: as §2
[21] = Cmax in male Sprague-Dawley rat plasma at 10 mg/kg, po administered as single dose via gavage by LC-MS/MS analysis; assay type: ADME, organism-based; set-up: dose 10 mg/kg, dosed compound name [14C]lixivaptan, route oral; procedure, shortened: as §2

Question: For `Cc1ccc(F)cc1C(=O)Nc1ccc(C(=O)N2Cc3cccn3Cc3ccccc32)c(Cl)c1` [LIXIVAPTAN], which Cmax [1] is on record?
Answer: 759 ng/mL

Question: What about the AUC(0-t) [2] of the same compound?
Answer: 4700 ng·h/mL

Question: And the AUC(0-inf) [3]?
Answer: 219 ng·h/mL

Question: What about the Tmax [4] of the same compound?
Answer: 0.8 h

Question: And the AUC(0-inf) [5]?
Answer: 1570 ng·h/mL

Question: What about the AUC(0-t) [6] of the same compound?
Answer: 140 ng·h/mL

Question: What about the AUC(0-inf) [7] of the same compound?
Answer: 1890 ng·h/mL

Question: And the Tmax [8]?
Answer: 0.8 h

Question: And the AUC(0-inf) [9]?
Answer: 4870 ng·h/mL

Question: And the half-life [10]?
Answer: 8.8 h

Question: And the Tmax [11]?
Answer: 0.7 h

Question: What about the Tmax [12] of the same compound?
Answer: 0.8 h

Question: What about the AUC at 168 h [13] of the same compound?
Answer: 2960 ng·h/mL

Question: What about the Css (Homo sapiens) of the same compound?
Answer: 514 ng/mL

Question: And the half-life [14]?
Answer: 4.2 h

Question: What about the AUC(0-t) [15] of the same compound?
Answer: 1530 ng·h/mL

Question: And the Cmax [16]?
Answer: 437 ng/mL

Question: And the AUC(0-t) [17]?
Answer: 1540 ng·h/mL

Question: What about the half-life [18] of the same compound?
Answer: 9.77 h

Question: What about the half-life [19] of the same compound?
Answer: 1.3 h

Question: What about the Cmax [20] of the same compound?
Answer: 338 ng/mL

Question: What about the Cmax [21] of the same compound?
Answer: 91 ng/mL
